From ChEMBL document CHEMBL3259564, “Synthesis and evaluation of immunostimulant plasmalogen lysophosphatidylethanolamine and analogues for natural killer T cells” (Bioorg Med Chem, 2014)
Calls of active or inactive are those of the source. No cut-off for these calls is given here.

Experiments:
Mus musculus [1] = species: Mus musculus; assay: Immunostimulatory activity in C57BL/6 mouse splenocytes assessed as IL-4/IFN-gamma ratio at 100 ng/ml after 72 hrs by ELISA; format: functional, cell-based
Procedure, shortened: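 Whole C57BL/6 splenocytes were given compound at 100 ng/mL or DMSO for 72 h in RPMI1640 with 10% FCS. Supernatant IL-4 and IFN-γ were measured by ELISA. The IL-4/IFN-γ ratio was normalized to the DMSO control. Triplicate, mean ± SD.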

2H4 = assay: Immunostimulatory activity in mouse NKT hybridoma 2H4 cells assessed as IL-2 production at 100 ng/ml after 24 hrs by plate-bound mCD1d presenting assay; format: functional, cell-based
Procedure, shortened: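 Plates were coated with mouse CD1d protein overnight at 4 °C, PBS-washed and blocked with PBS/10% FCS for 1 h. Compound at 100 ng/mL was loaded for 24 h at 37 °C, then washed off. 2H4 NKT hybridoma cells were added, and IL-2 was measured by ELISA after 24 h. Data are mean ± SD of three independent experiments, with Student's t test against vehicle.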

Mus musculus [2] = assay: In vivo immunostimulatory activity in C57BL/6 mouse assessed as increase in serum IFN-gamma level at 1 ug, ip after 2 hrs by ELISA; format: functional, organism-based
Procedure, shortened: (§1)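 C57BL/6 mice were given compound by intraperitoneal injection. Serum IFN-γ and IL-4 were measured at 2 h and at a later time point. Data are mean ± SD.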

Mus musculus [3] = species: Mus musculus; assay: Immunostimulatory activity in C57BL/6 mouse splenocytes assessed as IFN-gamma production at 100 ng/ml after 72 hrs by ELISA; format: functional, cell-based
Procedure, shortened: (§2)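 C57BL/6 mouse splenocytes were cultured for 72 h with compound at 100 ng/mL or DMSO vehicle in RPMI1640 with 10% FCS, humidified 5% CO2. IFN-γ and IL-4 in the supernatants were measured by ELISA. Assays were run in triplicate and reported as mean ± SD.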

Mus musculus [4] = assay: In vivo immunostimulatory activity in C57BL/6 mouse assessed as increase in serum IL-4 level at 1 ug, ip after 2 to 24 hrs by ELISA; format: functional, organism-based; procedure, shortened: as §1
Mus musculus [5] = assay: In vivo immunostimulatory activity in C57BL/6 mouse assessed as increase in serum IFN-gamma level at 1 ug, ip after 24 hrs by ELISA; format: functional, organism-based; procedure, shortened: as §1
Mus musculus [6] = species: Mus musculus; assay: Immunostimulatory activity in C57BL/6 mouse splenocytes assessed as IL-4 production at 100 ng/ml after 72 hrs by ELISA; format: functional, cell-based; procedure, shortened: as §2

SMILES | Activity (Mus musculus [1]) | Activity (2H4) | Activity (Mus musculus [2]) | Activity (Mus musculus [3]) | Activity (Mus musculus [4]) | Activity (Mus musculus [5]) | Activity (Mus musculus [6])
CCCCC/C=C\C/C=C\CCCCCCCC/C=C\OC[C@@H](O)COP(=O)(O)OCCN | Active | Active | Active | Active | Active | inactive | 
CCCCC/C=C\C/C=C\CCCCCCCCC#COC[C@@H](O)COP(=O)(O)OCCN | Active | Active | Active | Active | Active | inactive | 
CCCCCCCC/C=C\CCCCCCCC(=O)OC[C@@H](O)COP(=O)(O)OCCN | Active | Active | Active | Active | Active | inactive | Active
CCCCCCCC/C=C\CCCCCCCCC#COC[C@@H](O)COP(=O)(O)OCCN | Active | Active | Active | Active | Active | inactive | Active
CCCCCCCCCCCCCC/C=C\OC[C@@H](O)COP(=O)(O)OCCN | Active |  | Active | Active | Active |  | Active
CCCCCCCC/C=C\CCCCCCCCCCCCOC[C@@H](O)COP(=O)(O)OCCN | Active | Active | Active | Active | Active | inactive | Active
